ChEMBL document CHEMBL4396889, “From Inhibition to Degradation: Targeting the Antiapoptotic Protein Myeloid Cell Leukemia 1 (MCL1)” (J Med Chem, 2019)
Each block holds one compound with its values, some of them ahead of it. Activity calls are given as the source filed them. No cut-off for these calls is given here.

Tests used:
[1] = molecular target: T1, Induced myeloid leukemia cell differentiation protein Mcl-1 (Homo sapiens, UniProt Q07820); assay: Binding affinity to His-tagged biotinylated human MCL1 by surface plasmon resonance method
[2] = molecular target: T2, Protein cereblon/Induced myeloid leukemia cell differentiation protein Mcl-1 (Homo sapiens) (UniProt Q07820+Q96SW2); assay: Protac activity at Cereblon/MCL1 long isoform in wild type human OPM2 cells assessed as protein abundance at 50 nM after 48 hrs by immunoblot analysis relative to control; format: cell-based
Outline: (§1)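 OPM2 multiple myeloma cells, wild type or CRBN-knockout, were treated for 48 h with degrader or DMSO vehicle. MCL1 long and short isoforms were detected by immunoblot and levels compared with DMSO controls.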

[3] = molecular target: T2, Protein cereblon/Induced myeloid leukemia cell differentiation protein Mcl-1 (Homo sapiens); assay: Protac activity at Cereblon/MCL1 long isoform in wild type human OPM2 cells at 100 nM after 48 hrs by immunoblot analysis relative to control; format: cell-based; outline: as §1
[4] = molecular target: T2, Protein cereblon/Induced myeloid leukemia cell differentiation protein Mcl-1 (Homo sapiens); assay: Protac activity at Cereblon/MCL1 long isoform in wild type human OPM2 cells at 250 nM after 48 hrs by immunoblot analysis relative to control; format: cell-based; outline: as §1
[5] = molecular target: T2, Protein cereblon/Induced myeloid leukemia cell differentiation protein Mcl-1 (Homo sapiens); assay: Protac activity at Cereblon/MCL1 long isoform in wild type human OPM2 cells at 500 nM after 48 hrs by immunoblot analysis relative to control; format: cell-based; outline: as §1
[6] = molecular target: T2, Protein cereblon/Induced myeloid leukemia cell differentiation protein Mcl-1 (Homo sapiens); assay: Protac activity at Cereblon/MCL1 short isoform in wild type human OPM2 cells assessed as MCL1 short isoform abundance at 50 nM after 48 hrs by immunoblot analysis relative to control; format: cell-based
Outline: (§2)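 OPM2 wild-type cells, run alongside the CRBN-/- line, were treated for 48 h with compound or DMSO. The MCL1 long and short isoforms were then measured by immunoblot against the DMSO control.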

[7] = molecular target: T2, Protein cereblon/Induced myeloid leukemia cell differentiation protein Mcl-1 (Homo sapiens); assay: Protac activity at Cereblon/MCL1 short isoform in wild type human OPM2 cells assessed as MCL1 short isoform abundance at 100 nM after 48 hrs by immunoblot analysis relative to control; format: cell-based; outline: as §2
[8] = molecular target: T2, Protein cereblon/Induced myeloid leukemia cell differentiation protein Mcl-1 (Homo sapiens); assay: Protac activity at Cereblon/MCL1 short isoform in wild type human OPM2 cells assessed as MCL1 short isoform abundance at 250 nM after 48 hrs by immunoblot analysis relative to control; format: cell-based; outline: as §2
[9] = molecular target: T2, Protein cereblon/Induced myeloid leukemia cell differentiation protein Mcl-1 (Homo sapiens); assay: Protac activity at Cereblon/MCL1 short isoform in wild type human OPM2 cells assessed as MCL1 short isoform abundance at 500 nM after 48 hrs by immunoblot analysis relative to control; format: cell-based; outline: as §2
[10] = molecular target: T1, Induced myeloid leukemia cell differentiation protein Mcl-1; assay: Induction of MCL1 long isoform degradation in CRBN-/- human OPM2 cells assessed as protein abundance at 50 nM after 48 hrs by immunoblot analysis relative to control; format: cell-based; outline: as §1
[11] = molecular target: T1, Induced myeloid leukemia cell differentiation protein Mcl-1; assay: Induction of MCL1 long isoform degradation in CRBN-/- human OPM2 cells assessed as protein abundance at 100 nM after 48 hrs by immunoblot analysis relative to control; format: cell-based; outline: as §1
[12] = molecular target: T1, Induced myeloid leukemia cell differentiation protein Mcl-1; assay: Induction of MCL1 long isoform degradation in CRBN-/- human OPM2 cells assessed as protein abundance at 250 nM after 48 hrs by immunoblot analysis relative to control; format: cell-based; outline: as §1
[13] = molecular target: T1, Induced myeloid leukemia cell differentiation protein Mcl-1; assay: Induction of MCL1 long isoform degradation in CRBN-/- human OPM2 cells assessed as protein abundance at 500 nM after 48 hrs by immunoblot analysis relative to control; format: cell-based; outline: as §1
[14] = molecular target: T1, Induced myeloid leukemia cell differentiation protein Mcl-1; assay: Induction of MCL1 short isoform degradation in CRBN-/- human OPM2 cells assessed as protein abundance at 50 nM after 48 hrs by immunoblot analysis relative to control; format: cell-based; outline: as §1
[15] = molecular target: T1, Induced myeloid leukemia cell differentiation protein Mcl-1; assay: Induction of MCL1 short isoform degradation in CRBN-/- human OPM2 cells assessed as protein abundance at 100 nM after 48 hrs by immunoblot analysis relative to control; format: cell-based; outline: as §1
[16] = molecular target: T1, Induced myeloid leukemia cell differentiation protein Mcl-1; assay: Induction of MCL1 short isoform degradation in CRBN-/- human OPM2 cells assessed as protein abundance at 250 nM after 48 hrs by immunoblot analysis relative to control; format: cell-based; outline: as §1
[17] = molecular target: T1, Induced myeloid leukemia cell differentiation protein Mcl-1; assay: Induction of MCL1 short isoform degradation in CRBN-/- human OPM2 cells assessed as protein abundance at 500 nM after 48 hrs by immunoblot analysis relative to control; format: cell-based; outline: as §1
[18] = Half-life in human liver microsome pre-incubated for 10 mins followed by addition of NADPH regenerating system after 5 to 60 mins by LC/MS/MS analysis; format: ADME; settings: liver microsomes
[19] = molecular target: T2, Protein cereblon/Induced myeloid leukemia cell differentiation protein Mcl-1 (Homo sapiens); assay: Protac activity at Cereblon/MCL1 in human HeLa cell lysate assessed as MCL1 degradation incubated for 3 hrs by SDS-PAGE/immunoblot analysis; format: subcellular
[20] = molecular target: T2, Protein cereblon/Induced myeloid leukemia cell differentiation protein Mcl-1 (Homo sapiens); assay: Protac activity at Cereblon/MCL1 in human OPM2 cells after 48 hrs by immunoblot analysis; format: cell-based; outline: as §1
[21] = molecular target: T1, Induced myeloid leukemia cell differentiation protein Mcl-1; assay: Binding affinity to MCL1 long isoform in human OPM2 incubated overnight using biotin labelled compound by streptavidin based immunoprecipitation method
[22] = molecular target: T1, Induced myeloid leukemia cell differentiation protein Mcl-1; assay: Binding affinity to MCL1 short isoform in human OPM2 incubated overnight using biotin labelled compound by streptavidin based immunoprecipitation method
[23] = molecular target: T2, Protein cereblon/Induced myeloid leukemia cell differentiation protein Mcl-1 (Homo sapiens); assay: Protac activity at Cereblon/MCL1 in human OPM2 cell lysate assessed as induction of MCL1 polyubiquitination incubated for 3 hrs by SDS-PAGE/immunoblot analysis; format: subcellular
Outline: (§3)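 In vitro ubiquitinylation reactions; the target (MCL1 or BRD4) was then immunoprecipitated and the immunoprecipitate immunoblotted for ubiquitin.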

[24] = molecular target: Protein cereblon/Bromodomain-containing protein 4 (Homo sapiens) (UniProt O60885+Q96SW2); assay: Protac activity at Cereblon/BRD4 in human OPM2 cell lysate assessed as induction of BRD4 polyubiquitination incubated for 3 hrs by SDS-PAGE/immunoblot analysis; format: subcellular; outline: as §3
Chain of Protein cereblon/Bromodomain-containing protein 4 (Homo sapiens) (Q96SW2 whole entry, looked up, other chains not shown): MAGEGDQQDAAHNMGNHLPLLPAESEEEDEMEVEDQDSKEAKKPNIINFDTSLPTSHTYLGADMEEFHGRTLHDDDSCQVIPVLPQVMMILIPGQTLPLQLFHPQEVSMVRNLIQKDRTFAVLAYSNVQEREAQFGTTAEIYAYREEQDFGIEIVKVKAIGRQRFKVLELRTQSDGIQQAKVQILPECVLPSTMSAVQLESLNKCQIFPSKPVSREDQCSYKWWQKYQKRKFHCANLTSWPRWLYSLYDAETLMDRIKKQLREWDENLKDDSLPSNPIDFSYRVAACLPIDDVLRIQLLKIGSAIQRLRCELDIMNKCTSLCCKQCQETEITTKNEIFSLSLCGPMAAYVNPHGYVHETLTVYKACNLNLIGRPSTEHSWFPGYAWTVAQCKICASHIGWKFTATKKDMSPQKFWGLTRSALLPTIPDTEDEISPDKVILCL

T1 sequence (Q07820 whole entry, canonical isoform): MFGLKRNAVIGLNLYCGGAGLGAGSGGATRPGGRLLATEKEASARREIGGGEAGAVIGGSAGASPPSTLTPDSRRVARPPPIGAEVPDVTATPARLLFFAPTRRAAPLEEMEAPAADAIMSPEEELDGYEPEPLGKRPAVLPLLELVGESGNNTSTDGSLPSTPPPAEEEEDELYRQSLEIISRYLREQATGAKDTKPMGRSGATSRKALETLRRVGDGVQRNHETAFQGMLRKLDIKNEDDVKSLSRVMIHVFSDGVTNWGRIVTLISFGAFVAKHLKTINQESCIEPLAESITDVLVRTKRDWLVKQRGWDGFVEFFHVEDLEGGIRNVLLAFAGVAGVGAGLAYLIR
T2 sequence (Q07820 whole entry, looked up, canonical isoform): as the sequence (Q07820 whole entry, canonical isoform) above
T2 sequence (Q96SW2 whole entry, looked up, canonical isoform): as the sequence (Q96SW2 whole entry, looked up, other chains not shown) above

Kd [1]: 0.019 µM
Activity [2]: 140%
Activity [3]: 195%
Activity [4]: 237%
Activity [5]: 275%
Activity [6]: 110%
Activity [7]: 148%
Activity [8]: 287%
Activity [9]: 374%
Activity [10]: 140%
Activity [11]: 152%
Activity [12]: 162%
Activity [13]: 183%
Activity [14]: 100%
Activity [15]: 111%
Activity [16]: 154%
Activity [17]: 286%
half-life [18]: 21.7 min
Compound: Cc1nn(C)c(COc2ccc(N3CCN(S(=O)(=O)N(C)C)CC3)cc2)c1-c1cccc2c(CCCOc3cccc4ccccc34)c(C(=O)O)n(CCN3CCOCC3)c12

Activity [19]: inactive
Activity [20]: inactive
Compound: Cc1nn(C)c(COc2ccc(N3CCN(C(=O)CCC(=O)NCCCOCCOCCOCNC(=O)COc4cccc5c4C(=O)N(C4CCC(=O)NC4=O)C5=O)CC3)cc2)c1-c1cccc2c(CCCOc3cccc4ccccc34)c(C(=O)O)n(CCN3CCOCC3)c12 (stereo unspecified)

Activity [19]: inactive
Compound: Cc1nn(C)c(COc2ccc(N3CCN(S(=O)(=O)N(C)C)CC3)cc2)c1-c1cccc2c(CCCOc3cccc4ccccc34)c(C(=O)NCCCCNC(=O)COc3cccc4c3C(=O)N(C3CCC(=O)NC3=O)C4=O)n(CCN3CCOCC3)c12 (stereo unspecified)

Activity [19]: inactive
Activity [20]: inactive
Compound: Cc1nn(C)c(COc2ccc(N3CCN(C(=O)COc4cccc5c4C(=O)N(C4CCC(=O)NC4=O)C5=O)CC3)cc2)c1-c1cccc2c(CCCOc3cccc4ccccc34)c(C(=O)O)n(CCN3CCOCC3)c12 (stereo unspecified)

Activity [19]: inactive
Activity [20]: inactive
Compound: Cc1nn(C)c(COc2ccc(N3CCN(C(=O)CCCNC(=O)COc4cccc5c4C(=O)N(C4CCC(=O)NC4=O)C5=O)CC3)cc2)c1-c1cccc2c(CCCOc3cccc4ccccc34)c(C(=O)O)n(CCN3CCOCC3)c12 (stereo unspecified)

Activity [21]: Active
Activity [22]: Active
Compound: Cc1nn(C)c(COc2ccc(N3CCN(S(=O)(=O)N(C)C)CC3)cc2)c1-c1cccc2c(CCCOc3cccc4ccccc34)c(C(=O)O)n(CCN3CCN(C(=O)CCCC[C@@H]4SC[C@@H]5NC(=O)N[C@@H]54)CC3)c12

Activity [23]: Active
Compound: Cc1nn(C)c(COc2ccc(N3CCN(S(=O)(=O)N(C)C)CC3)cc2)c1-c1cccc2c(CCCOc3cccc4ccccc34)c(C(=O)O)n(CCN3CCN(C(=O)CCC(=O)NCCCOCCOCCOCCCNC(=O)COc4cccc5c4C(=O)N(C4CCC(=O)NC4=O)C5=O)CC3)c12 (stereo unspecified)

Activity [24]: Active
Compound: Cc1sc2c(c1C)C(c1ccc(Cl)cc1)=N[C@@H](CC(=O)NCCCCNC(=O)COc1cccc3c1C(=O)N(C1CCC(=O)NC1=O)C3=O)c1nnc(C)n1-2 (stereo partly specified)

Activity [21]: Active
Activity [22]: Active
Compound: Cc1nn(C)c(COc2ccc(N3CCN(C(=O)CCC(=O)NCCCOCCOCCOCCCNC(=O)CCCC[C@@H]4SC[C@@H]5NC(=O)N[C@@H]54)CC3)cc2)c1-c1cccc2c(CCCOc3cccc4ccccc34)c(C(=O)O)n(CCN3CCOCC3)c12
